Screening data deposited in PubChem BioAssay by several laboratories.
Compounds with a hit are over-represented: about 2.6% of the library has one in this group of screens.
ASAP1 GAP inh: blocks human ASAP1-stimulated Arf1 GTP hydrolysis. actives 0.19% (n = 360,000). inhibition, % at 16.5 µM. GDP FP detection. AID 624377; in the data active = inhibition above about 25%
Target sequence (Q9ULH1 325-724 limits assumed): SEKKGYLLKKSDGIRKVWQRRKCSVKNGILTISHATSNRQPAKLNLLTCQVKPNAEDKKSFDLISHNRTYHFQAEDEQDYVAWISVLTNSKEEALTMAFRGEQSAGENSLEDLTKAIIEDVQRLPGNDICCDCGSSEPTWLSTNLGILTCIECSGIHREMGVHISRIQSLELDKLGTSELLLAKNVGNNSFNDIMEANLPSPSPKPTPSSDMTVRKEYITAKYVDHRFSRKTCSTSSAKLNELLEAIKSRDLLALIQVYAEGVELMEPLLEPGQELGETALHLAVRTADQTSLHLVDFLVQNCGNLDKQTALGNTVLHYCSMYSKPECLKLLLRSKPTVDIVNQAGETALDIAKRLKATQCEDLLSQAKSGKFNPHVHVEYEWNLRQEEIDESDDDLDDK
esBAF inh: SWI/SNF esBAF complex inhibition; mouse ES cells, Bmi1-luciferase knock-in reporter, 24 h; 100% = twice the neutral-well signal; reporter increase, % at 12.5 µM; actives 2% (n = 350,000); in the data active = activation above about 40%; inconclusive = no clear call, values can overlap the other calls;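 note: a rise in the Bmi1 reporter signal indicates esBAF inhibition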
SMARCA2 act: SMARCA2 function activation, primary screen; MG213 cells, MMTV-luciferase reporter, dexamethasone, overnight; activation, % at 9.1 µM; actives 1% (n = 370,000); in the data active = activation above about 7.8%
ARFGAP1 inh: rat ARFGAP1 inhibition; Q62848; Arfgap1-stimulated ARF1 GTP hydrolysis, GDP FP detection; inhibition, % at 16.5 µM; actives 0.26% (n = 360,000); AID 651572;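 active = inhibition above a per-plate limit, mean inhibition of low control wells plus 3 SD, cut at about 25% in these data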
Target sequence (Q62848 1-136 limits assumed): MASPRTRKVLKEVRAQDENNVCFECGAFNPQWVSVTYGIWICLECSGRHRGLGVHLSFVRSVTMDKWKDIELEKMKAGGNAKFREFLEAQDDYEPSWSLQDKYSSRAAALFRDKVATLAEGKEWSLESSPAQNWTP
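System: truncated rat Arfgap1 GAP domain / Medium: HEPES-based buffer, pH 7.5 / Also added: N-terminally truncated human ARF1-GTP substrate / Incubation: enzyme reaction 120 min at 25 °C after 20 min preincubation / Measured by: FP of antibody-bound GDP Alexa 633 tracer, ex 620/em 688 nm / Replicates: singlicate, each compound tested once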
Numbers stand for hits; 0 = inactive; ? = inconclusive; - = no result given.

SMILES	ASAP1 GAP inh	esBAF inh	SMARCA2 act	ARFGAP1 inh
O=C1/C(=C/c2ccc(O)c(O)c2)Oc2cc(O)ccc21	0	0	0	0
Cc1c(C=O)c2cc(OCc3ccccc3)ccc2n1C	0	70	0	0
COc1ccc(/C=N/NC(=O)c2ccoc2C)cc1COc1c(C)cccc1C	0	50	0	0
CCCCN=C(C)c1c(O)c2ccccc2oc1=O	0	42	0	0
Cc1cc(C)c(N=Cc2c(O)c3ccccc3oc2=O)c(C)c1	0	57	0	0
NC1=C(Br)C(=O)c2ncccc2C1=O	28.5	-	0	0
COc1ccc(C(=O)Nc2ccccc2-c2nnn(CC(N)=O)n2)cc1	0	0	0	0
C=CCNC(=O)C1CC(=O)N(c2ccc(OCC(=O)Nc3ccccc3)cc2)C1 (configuration not stated)	0	53	0	0
O=[N+]([O-])c1ccc(Sc2n[nH]c(-c3ccccc3)n2)nc1	0	51	0	0
O=C(NCc1cccs1)Nc1cccc(Cl)c1	0	59	0	0
Oc1ccccc1-c1cc(-c2ccc3c(c2)OCCO3)n[nH]1	28	0	0	0
COc1ccc2c3n([n+]([O-])c2c1)CCN=C3c1ccc(Cl)cc1	0	42	0	0
C[C@@H]1CN([C@@H](C)CO)C(=O)c2cc(C#CC(C)(C)O)cnc2O[C@H]1CN(C)C(=O)CC1CC1	-	0	-	-
COc1ccc2nc(C)cc(Nc3ccc(N4CCOCC4)cc3)c2c1	0	0	0	0
COc1ccc(S(=O)(=O)N(C)C[C@@H]2OCCCC[C@@H](C)Oc3ccc(NC(=O)Nc4ccc5c(c4)OCO5)cc3C(=O)N([C@@H](C)CO)C[C@H]2C)cc1	-	0	-	-
O=C(O)c1cc(-c2ccc3c(c2)OCCO3)n[nH]1	0	0	0	0
CCCN(C)C[C@H]1OCCCC[C@H](C)Oc2ccc(NS(=O)(=O)c3ccc(OC)cc3)cc2C(=O)N([C@@H](C)CO)C[C@H]1C	-	0	-	-
NC(=O)C1CCN(c2nc(-c3cccc(N)c3)cs2)CC1	0	81	0	0
O=C(Nc1ccc2c(c1)CN(C(=O)Nc1ccc(F)cc1)CC2)c1ccccn1	0	47.1	0	0
CCOC(=O)NC(=O)COC(=O)CCCSc1nc2ccccc2s1	0	-	0	0
CS(=O)(=O)c1cccc(C(=O)Nc2ccc3c(c2)OCCCO3)c1	0	58	0	0
Cc1cc(NC(=O)OC2CCCCC2)ccc1[N+](=O)[O-]	0	67	0	0
COc1ccc(Nc2nc(-c3cccnc3)cs2)c(OC)c1	0	56.7	0	0
CC1(C)CC(=O)c2c(O)cc(OCc3ccc([N+](=O)[O-])cc3)cc2O1	0	47	0	0
Cc1cccc2sc(NC(=O)C3CCCO3)nc12 (configuration not stated)	0	74	0	0
SMILES	ASAP1 GAP inh	esBAF inh	SMARCA2 act	ARFGAP1 inh
Cc1ccoc1C(=O)Nc1cccc2ccccc12	0	42.1	0	0
C[C@H]1CN([C@@H](C)CO)S(=O)(=O)c2ccc(C#CC3(O)CCCC3)cc2O[C@H]1CN(C)C(=O)Cc1ccncc1	-	0	-	-
COc1ccc2nc(NC(=O)c3ccc(F)cc3)sc2c1	0	55	0	0
COc1ccc(S(=O)(=O)Nc2ccc3c(c2)C(=O)N([C@H](C)CO)C[C@@H](C)[C@@H](CN(C)C(=O)Nc2cccc4ccccc24)OCCCC[C@@H](C)O3)cc1	-	0	-	-
COc1ccc(C2NC(=O)NC(c3ccccc3)=C2c2nc3ccccc3s2)cc1 (configuration not stated)	0	0	0	0
O=C(Nc1ccc2ccccc2c1)c1cccc([N+](=O)[O-])c1	0	85.7	0	0
CC(=O)N1[C@@H]2CN(S(=O)(=O)c3ccc(F)cc3)c3ccccc3[C@@H]2[C@@H]1CO	-	0	-	-
COCCNC(=O)c1ccc2c(c1)NC(=O)CS2	0	-	0	0
Cc1cccc(C)c1NC(=O)CN(C)C(=O)c1ccc(COc2ccccc2)cc1	0	43.3	0	0
COc1ccc(S(=O)(=O)Nc2ccc3c(c2)C(=O)N([C@@H](C)CO)C[C@@H](C)[C@H](CN(C)Cc2ccc4c(c2)OCO4)O3)cc1	-	0	-	-
CS(=O)(=O)Nc1ccc2c(c1)[C@H]1C[C@@H](CC(=O)NCC3CC3)O[C@@H](CO)[C@H]1O2	-	0	-	-
CO[C@@H]1CN(C)C(=O)c2cc(NS(=O)(=O)c3cn(C)cn3)ccc2OC[C@H](C)N(CC2CC2)C[C@@H]1C	-	0	-	-
O=C(N/N=C/c1cccc(O)c1)c1ccc(COc2ccc3c(c2)CCC3)o1	0	52	0	0
O=C(Nc1cccs1)Nc1ccccc1Cl	0	44.1	0	0
Cc1ccc(-c2csc(Nc3ccccn3)n2)cc1	0	0	0	0
O=C(NCC[C@@H]1CC[C@@H](NC(=O)C2CCOCC2)[C@H](CO)O1)c1ccc(F)cc1	-	0	-	-
COc1cc(OC)c(C(=O)C=Cc2ccc(OC)c(OC)c2)c(OC)c1	0	0	0	0
COCC(=O)Nc1ccc2c(c1)[C@H]1C[C@@H](CC(=O)NCc3ccc(OC)cc3)O[C@@H](CO)[C@H]1O2	-	0	-	-
O=C(CNc1ccccc1F)Nc1cccc2ccccc12	0	63.8	0	0
Cc1noc(C)c1NC(=O)NCC[C@H]1CC[C@@H](NC(=O)Nc2cccc(F)c2)[C@H](CO)O1	-	0	-	-
COc1cc2ccccc2cc1C(=O)Nc1ccc(Cl)cn1	0	67	0	0
CCCc1ccc(-c2cc(NC(=O)CSc3n[nH]c(N)n3)n(-c3ccccc3)n2)cc1	0	64	0	0
CCC(=O)Nc1cc(C(=O)OCC(=O)c2ccccc2Cl)ccc1C	0	64.0	0	0
Cc1cc(N2CCCCC2)nc(SCC(=O)c2ccccc2)n1	0	53	0	0
CCOc1ccc(C(=O)Nc2ccc(Cl)cn2)cc1Cl	0	132	0	0
SMILES	ASAP1 GAP inh	esBAF inh	SMARCA2 act	ARFGAP1 inh
Nc1nc(=O)c2ccccc2s1	0	-	0	0
CCNC(=O)O/N=C(\C)c1sc(-c2ccc(Cl)cc2)nc1C	0	43.0	0	0
CC(=O)N(C)C[C@H]1Oc2cc(C#CC(C)(C)O)ccc2S(=O)(=O)N([C@H](C)CO)C[C@@H]1C	-	0	-	-
N#Cc1nc(-c2ccc(OCc3ccccc3)cc2)oc1NCc1ccco1	0	0	0	0
Cc1sc2ncn(/N=C/c3ccco3)c(=O)c2c1C	0	49	0	0
COC(=O)c1[nH]c2ccc(Cl)cc2c1NC(=O)Oc1ccccc1	0	57.9	0	0
Cc1ccc(-c2nnc(-c3ccc(Br)cc3)o2)o1	0	64.1	0	0
COc1ccc(-c2ccc3c(c2)O[C@@H](CN(C)C(C)=O)[C@H](C)CN([C@@H](C)CO)S3(=O)=O)cc1	-	0	-	-
Cc1ccc2nc(SCC(=O)NC3CCCCC3)nc(=O)n2c1	0	-	0	0
O=C(COC(=O)c1cccc(-n2cnnn2)c1)c1ccc(F)c(F)c1	0	?	0	0
Cc1ccc(SC[C@H](c2ccccc2)N2CCN(C)CCC2=O)cc1	0	50.9	0	0
O=C(NNC(=O)c1csc(-c2cccnc2)n1)c1ccccc1	0	0	0	0
